Assay [1] is described as follows: Displacement of Fl-Sal-AMS from Mycobacterium tuberculosis MbtA expressed in Escherichia coli after 30 mins by fluorescence polarization assay. On the technique in general: Fluorescence polarisation rises when a labelled molecule tumbles more slowly, as on binding a larger partner.
The subject of assay [2] is Acinetobacter baumannii. Put plainly: Antibacterial activity against Acinetobacter baumannii ATCC 19606 using iron-replete M9 minimal media after 15 hrs by broth microdilution assay. Type of assay: functional, organism-based. The settings on record: ATCC 19606 = CIP 70.34 = JCM 6841. The method, boiled down: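 ATCC 19606 grown overnight at 30 °C on LB agar, washed twice in dipyridyl-containing M9/casamino acids medium, then diluted to A600 0.0003 in M9 minimal medium with 0.2% casamino acids plus 200 μM FeCl3. Inhibitors from DMSO at 100 μM final, in triplicate. Controls were tetracycline (100 ng/mL) and 1% DMSO. Incubated at 30 °C, A600 measured at 15 h.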

In assay [3] the test system is Mycobacterium tuberculosis. The experiment in a line: Bacteriostatic activity against Mycobacterium tuberculosis H37Rv using iron-deficient GAST media after 10 to 14 days by broth microdilution assay. It is filed as functional. Put shortly: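 Broth microdilution in iron-deficient GAST, in quadruplicate, with compounds from DMSO stocks and DMSO-matched control wells. Isoniazid served as positive control. Initial density 10⁴–10⁵ cells/assay, 100 μL/well, 37 °C. Growth was read as OD at 620 nm at 10–14 days, when untreated controls reached OD₆₂₀ 0.2–0.3.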
A general note: In broth dilution the organism is exposed to a series of concentrations in liquid medium.

The nature of assay [4]: Displacement of Fl-Sal-AMS from Acinetobacter baumanni BasE expressed in Escherichia coli after 30 mins by fluorescence polarization assay. Set-up: species or system Acinetobacter baumannii. The settings on record: read-out: Kd.
In assay [5] the test system is Acinetobacter baumannii. Put plainly: Antibacterial activity against Acinetobacter baumannii ATCC 19606 using iron-deficient M9 minimal media after 15 hrs by broth microdilution assay. It is filed as functional, organism-based. As to conditions: ATCC 19606 = CIP 70.34 = JCM 6841. Put shortly: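 ATCC 19606 grown overnight at 30 °C on LB agar, washed twice and resuspended in M9 minimal medium with 0.2% casamino acids and 200 μM dipyridyl. Inoculated at A600 0.0003 in this medium plus 1 μM FeCl3. Inhibitors from DMSO at 100 μM final, in triplicate. Tetracycline (100 ng/mL) and 1% DMSO as controls. Incubated at 30 °C; A600 read at 15 h.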

The test system of assay [6] is Mycobacterium tuberculosis. The experiment in a line: Bacteriostatic activity against Mycobacterium tuberculosis H37Rv using iron-replete GAST media after 10 to 14 days by broth microdilution assay. Type of assay: functional. The method, boiled down: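 Broth microdilution in GAST supplemented with 200 μM FeCl₃, in quadruplicate, with compounds from DMSO stocks and DMSO-matched controls. Isoniazid served as positive control. Inoculum 10⁴–10⁵ cells/assay, 100 μL/well, 37 °C. OD₆₂₀ was read at 10–14 days, when untreated controls reached 0.2–0.3.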

Assay [7] can be described thus: Selectivity ratio of Kd for Mycobacterium tuberculosis MbtA to Kd for Acinetobacter baumanni BasE.

Values after ≈ are worked out from the molar mass of the structure shown. Active and inactive are the calls of the source. No rule for the calls is given here.

Regarding `CCOC(=O)c1cc(-c2ccccc2)nc2c1cnn2Cc1ccncc1`, the Kd (usually a measure of binding affinity in units of concentration) was above 100000 nM in assay [1] and 2160 nM in assay [4]. Besides, the result with Acinetobacter baumannii [2] and in the assay on Acinetobacter baumannii [5] was inactive. Moreover, the MIC99 (as a rule, an inhibitory concentration at the 99% level, which refers to growth in some studies and to a panel of isolates in others) in assay [3] was above 125 µM; in assay [6], 125 µM (≈ 44.8 µg/mL).

Consider `O=C(O)c1cc(-c2ccc(Oc3ccccc3)cc2)nc2c1cnn2Cc1ccncc1`, for which the outcome with Acinetobacter baumannii [2] and with Acinetobacter baumannii [5] was inactive. Moreover, the MIC99 in assay [3] and in assay [6] was 25 µM (≈ 10.6 µg/mL) throughout.

With `O=C(c1ccccc1)c1ccc(-c2cc(C(=O)O)c3cnn(Cc4ccncc4)c3n2)cc1`, the outcome in the assay on Acinetobacter baumannii [2] and in the assay with Acinetobacter baumannii [5] was inactive. Moreover, the MIC99 in assay [3] and in assay [6] was above 125 µM each time.

Regarding `O=C(O)c1cc(-c2ccccc2)nc2c1cnn2Cc1ccncc1`, the result in the assay on Acinetobacter baumannii [2] and in the assay with Acinetobacter baumannii [5] was inactive. The MIC99 in assay [3] and in assay [6] was above 125 µM each time.

Turning to `O=C(O)c1cc(-c2ccc(OCc3ccccc3)cc2)nc2c1cnn2Cc1ccncc1`, the results for the Kd in assay [1] and in assay [4] were 5400 nM and 2.14 nM, respectively. For the same compound, the result with Acinetobacter baumannii [2] and with Acinetobacter baumannii [5] was inactive. In addition, the Selectivity ratio in assay [7] amounted to 1000.

(Values after ChEMBL document CHEMBL2321876.)
